“And” between values parts separate entries of the source, which are not always exact repeats. Identical values can stand only once.
Columns and labels:
[1] = system: 4A1^F163L/4A2^− eHAP1 cells; experiment: RT-qPCR of FF-4.04 and FF-4.06 reporter mRNA; format: cell-based; conditions: 5 h exposure, normalized to GAPDH, relative to DMSO
Procedure, shortened: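 Cells were nucleofected with the PTC-containing or control FLuc-β-globin reporter and selected as a pool in G418 (1.6 mg/mL). They were seeded at 250,000/well and exposed to compound for 5 h. After TRIzol extraction and oligo(dT) cDNA synthesis, EvaGreen qPCR used β-globin (HBB) primers. Values were normalized to GAPDH and expressed relative to DMSO.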

[2] = system: SC35 mRNA in 4A1^F163L/4A2^− eHAP1 cells; experiment: RT-qPCR of endogenous SC35 and HPRT mRNA; format: cell-based; conditions: 5 h exposure, normalized to β-actin
Procedure, shortened: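 Cells were seeded at 250,000/well and given a concentration series of compound for 5 h. Total RNA was TRIzol-extracted, and 500 ng was reverse-transcribed with oligo(dT) primer. EvaGreen qPCR measured SC35 and HPRT, normalized to β-actin and expressed as fold change versus DMSO.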

[3] = system: Krebs-2 translation extracts; experiment: In vitro translation of FF/HCV/Ren bicistronic reporter mRNAs; format: biochemical; conditions: Krebs-2 extracts, 1 h at 30°C
Procedure, shortened: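 Reporter mRNAs were used at 10 ng/µL final. FLuc and RLuc activities were read by luminometry, and RLU were normalized to DMSO vehicle controls.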

[4] = system: TCR-β minigene mRNA (NMD) in HeLa cells; experiment: NMD assay, RT-qPCR of TCR-β minigene mRNA in PTC− and PTC+ HeLa cells; format: cell-based; conditions: for TCR-β mRNA levels in PTC+ cells / TCR-β mRNA levels in PTC− cells: normalized to β-actin; for TCR-β mRNA levels in PTC− cells: PTC− HeLa cells
Procedure, shortened: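 HeLa cells carrying a TCR-β minigene with or without a PTC were seeded at 100,000/well and exposed to compound across a concentration series for 1 h or 5 h. Total RNA was TRIzol-extracted, and 500 ng was reverse-transcribed with oligo(dT) primer. EvaGreen qPCR followed, with TCR-β normalized to β-actin. n = 3 ± SD.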

[5] = system: 4A1^F163L/4A2^− eHAP1 cells; experiment: Luciferase NMD reporter assay; format: cell-based; conditions: 6 h exposure
Procedure, shortened: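 Cells were transfected at 75% confluency with an FLuc-β-globin plasmid (PTC-containing or control, with or without an upstream HCV IRES) plus an HCV-IRES RLuc plasmid. The next day they were reseeded and left to recover for 24 h, then given compound for 6 h. Cells were lysed and both luciferases read by luminometry. n = 3 ± SD.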

[6] = system: HeLa cells harboring a (TCR)-β minigene; experiment: [35S]-Methionine labeling of de novo protein synthesis; format: cell-based; conditions: 1 h exposure, labeling last 15 min
Procedure, shortened: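 PTC+ minigene HeLa cells were seeded at 50,000/well and treated with compound for 1 h the next day, with [35S]-Met/Cys added for the final 15 min. Cells were washed and lysed in RIPA buffer, and lysates were spotted on paper and TCA-precipitated. Radioactivity was measured by scintillation counting and normalized to total protein. n = 3 ± SD.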

[7] = molecular target: T1, eIF4A1 (Homo sapiens, UniProt P60842); experiment: FP dissociation of preformed protein•ATP•RNA•compound complexes; format: binding; conditions: 10 µM compound, 1 mM ATP, 1000-fold molar excess unlabeled poly r(AG)8 RNA
Procedure, shortened: (§1)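 Recombinant His6-tagged human protein was expressed in E. coli BL21(DE3) and Ni-NTA purified. Complexes were preformed for 30 min at RT in the dark in FP buffer (HEPES-NaOH pH 8, 0.1% DMSO) with 1.5 µM protein, 10 nM FAM-poly r(AG)8 and 1 mM ATP. DMSO reactions used 25 µM protein. After adding 10 µM unlabeled RNA, FP was read every 10 sec. Half-life came from a one-phase exponential decay fit (Y0 = 1, plateau = 0).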

[8] = molecular target: T2, eIF4A3 (Homo sapiens, UniProt P38919); experiment: as above; format: binding; conditions: 10 µM compound, 1 mM ATP, 1000-fold molar excess unlabeled poly r(AG)8 RNA
Procedure, shortened: as §1

[9] = molecular target: T2, eIF4A3; experiment: Fluorescence polarization; format: binding; conditions: 10 µM compound, 1 mM AMPPNP
[10] = molecular target: T1, eIF4A1; experiment: Fluorescence polarization; format: binding; conditions: 10 µM compound, 1 mM AMPPNP

T1 sequence (P60842 whole entry, species assumed): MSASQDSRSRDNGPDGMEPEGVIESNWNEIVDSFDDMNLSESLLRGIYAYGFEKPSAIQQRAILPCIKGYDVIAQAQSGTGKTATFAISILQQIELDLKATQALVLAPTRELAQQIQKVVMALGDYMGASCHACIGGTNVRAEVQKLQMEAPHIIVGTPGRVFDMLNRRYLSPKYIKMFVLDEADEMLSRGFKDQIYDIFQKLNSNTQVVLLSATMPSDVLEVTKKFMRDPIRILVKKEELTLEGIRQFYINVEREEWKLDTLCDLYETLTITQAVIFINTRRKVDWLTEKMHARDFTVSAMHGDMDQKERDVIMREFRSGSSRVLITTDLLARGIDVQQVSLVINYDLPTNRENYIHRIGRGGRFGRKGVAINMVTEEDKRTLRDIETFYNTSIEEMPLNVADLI
T2 sequence (P38919 whole entry, species assumed): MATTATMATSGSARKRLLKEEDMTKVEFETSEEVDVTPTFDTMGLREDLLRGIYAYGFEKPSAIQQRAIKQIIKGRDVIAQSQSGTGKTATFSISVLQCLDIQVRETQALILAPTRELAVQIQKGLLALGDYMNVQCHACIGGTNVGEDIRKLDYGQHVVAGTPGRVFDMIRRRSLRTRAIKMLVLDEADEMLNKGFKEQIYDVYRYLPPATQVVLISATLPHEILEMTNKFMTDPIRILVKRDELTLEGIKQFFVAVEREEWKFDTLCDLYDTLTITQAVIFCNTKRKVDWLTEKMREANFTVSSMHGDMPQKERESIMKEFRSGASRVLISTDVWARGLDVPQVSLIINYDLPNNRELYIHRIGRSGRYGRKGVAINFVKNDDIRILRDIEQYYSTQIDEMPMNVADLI

SMILES | FF-4.06 (NMD reporter) mRNA levels [1] | HPRT mRNA levels [2] | SC35 mRNA levels relative to DMSO controls [2] | Translational response of all three reporters (AG, UC, NMD 5′ leaders) [3] | TCR-β mRNA levels in PTC+ cells ([4]; PTC+ HeLa cells, 5 h exposure) | TCR-β mRNA levels in PTC− cells ([4]; 5 h exposure) | Luc expression from FF-4.04 or FF-4.06 reporters ([5]; 300 nM, both reporters) | RLuc expression from internal HCV/Ren control [5] | Expression of HCV/FF-4.04 and HCV/FF-4.06 reporters ([5]; titration range tested) | 35S-Met incorporation into proteins (translation) [6] | Translational response of reporter mRNA with polypurine ([AG]10) 5′ leader [3] | Effect on TCR-β minigene mRNA levels ([4]; PTC+ HeLa cells, 1 µM compound for 1 h) | Fitted half-life T(1/2) of eIF4A1•ATP•RNA•compound complex [7] | Fitted half-life T(1/2) of eIF4A3•ATP•RNA•compound complex [8] | Clamping of eIF4A3 to poly r(AG)8 RNA (ΔmP relative to DMSO) [9] | Increase of PTC+ mRNA levels ([4]; PTC+ HeLa cells, 1 h exposure, highest concentration tested (200 nM)) | Increase of PTC+ mRNA levels ([4]; PTC+ HeLa cells, 5 h exposure) | Clamping of eIF4A1 to poly r(AG)8 RNA (ΔmP relative to DMSO) [10]
C[C@@H]1C[C@@H]([C@H](O)CC2CC(=O)NC(=O)C2)C(=O)[C@@H](C)C1 [CHX, cycloheximide] | increased | not increased | significant increase | equally responsive | significantly increased | no impact |  |  |  |  |  |  |  |  |  |  |  | 
CONC(=O)[C@H]1[C@@H](O)[C@@]2(O)c3c(OC)cc(OC)cc3O[C@@]2(c2ccc(OC)cc2)[C@@H]1c1ccccc1 [CR-1-31B] | increased only in the presence of CHX | not increased | did not significantly change |  | substantial stabilization |  | approximately twofold | No change | neither reporter showed a change in expression | translation was blocked | conferred CR-1-31B responsiveness | no significant effect | 0.833 ± 0.005 h | 0.4 ± 0.0067 h | able to induce clamping |  |  | 
CC(/C=C/C(C)=C/[C@@H]1Cc2nc(cs2)[C@@H](C)C[C@@H](N)CC(=O)O[C@@H](C)C/C(C)=C/C=C\C(=O)O1)=C\CN(C)C [PatA, pateamine A] |  | not increased | significant increase | equally inhibited all reporters | Stabilization of TCR-β mRNA | but not PTC− cells |  |  |  | translation was blocked |  |  | 1.83 h and 1.83 ± 0.0233 h | 3.05 h and 3.05 ± 0.02 h | clamping was observed | approximately threefold | 10 fold | clamping was observed
COc1ccc([C@@]23Oc4cc(OC)cc(OC)c4[C@]2(O)[C@H](O)[C@H](C(=O)N(C)C)[C@H]3c2ccccc2)cc1 [RocA] |  |  |  |  |  |  |  |  |  |  |  |  |  |  | able to induce clamping |  |  | 
COC(=O)[C@H]1[C@@H](O)[C@@]2(O)c3c(OC)cc(O[C@@H]4O[C@@H]([C@H](O)CO)CO[C@H]4OC)cc3O[C@@]2(c2ccc(OC)cc2)[C@@H]1c1ccccc1 [silvestrol] |  |  |  |  |  |  |  |  |  |  |  |  |  |  | able to induce clamping |  |  | 

From article PMC10187672 (RNA, 2023)
